Measured values from ChEMBL document CHEMBL1152609, “Synthesis and pharmacological exploitation of clioquinol-derived copper-binding apoptosis inducers triggering reactive oxygen species generation and MAPK pathway activation” (2009).
Values belong to the compound of their own block, whether it stands above or below them. The source made the active and inactive calls. The calls are words filed in the database; no cut-off is given here.

Key:
[1] = test system: HeLa; test: Growth inhibition of human HeLa cells after 48 hrs by MTT assay in presence of 10% FBS supplemented DMEM medium; type: functional
In short: (§1)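 Cells seeded at 5 × 10³/well and allowed 24 h to attach, then exposed to compound (DMSO stock) or vehicle for 48 h in 10% FBS DMEM at 37 °C, 5% CO₂. MTT (2 mg/mL in PBS) added for a further 2 h; formazan dissolved in DMSO and read at 570 nm. Inhibition = (1 − At/Ac) × 100. GI₅₀ interpolated from dose-response curves; mean ± SEM of 4–6 experiments; top concentration 40 μM.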

[2] = Growth inhibition of human BT-483 cells after 48 hrs by MTT assay in presence of 10% FBS supplemented DMEM medium; type: functional; settings: BT-483, 48 h; in short: as §1
[3] = molecular target: T1, MAP kinase p38 (Homo sapiens) (UniProt O15264+Q15759+Q16539+P53778); test: Activation of p38 phosphorylation in human HeLa cells at 3 uM in presence of 10 uM CuCl2 by Western blot; type: cell-based; settings: TDE = time-dependent effect
In short: (§2)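 HeLa cells grown in DMEM with 10% FBS, 2 mM glutamine and penicillin/streptomycin at 37 °C, 5% CO₂. Treated cells were lysed and the extracts run on Western blot. Membranes were blocked overnight at 4 °C in TBST/5% non-fat milk. Probed with phospho- and total ERK1/2, p38 and JNK antibodies, then anti-mouse or anti-rabbit IgG (1:10,000, 1 h, RT), with ECL detection.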

[4] = test system: HeLa; test: Activation of ERK phosphorylation in human HeLa cells at 3 uM in presence of 10 uM CuCl2 and tempol after 2 hrs by Western blot; type: cell-based; in short: as §2
[5] = Activation of JNK phosphorylation in human HeLa cells at 3 uM in presence of 10 uM CuCl2 and tempol after 2 hrs by Western blot; type: cell-based; in short: as §2
[6] = molecular target: T1, MAP kinase p38 (Homo sapiens); test: Activation of p38 phosphorylation in human HeLa cells at 3 uM in presence of 10 uM CuCl2 and tempol after 2 hrs by Western blot; type: cell-based; in short: as §2
[7] = test system: HeLa; test: Activation of ERK phosphorylation in human HeLa cells at 3 uM after 2 hrs by Western blot; type: cell-based; in short: as §2
[8] = Activation of JNK phosphorylation in human HeLa cells at 3 uM after 2 hrs by Western blot; type: cell-based; in short: as §2
[9] = molecular target: T1, MAP kinase p38 (Homo sapiens); test: Activation of p38 phosphorylation in human HeLa cells at 3 uM after 2 hrs by Western blot; type: cell-based; in short: as §2
[10] = test system: HeLa; test: Activation of ERK phosphorylation in human HeLa cells at 3 uM in presence of 10 uM CuCl2 by Western blot; type: cell-based; settings: TDE = time-dependent effect; in short: as §2
[11] = Activation of JNK phosphorylation in human HeLa cells at 3 uM in presence of 10 uM CuCl2 by Western blot; type: cell-based; settings: TDE = time-dependent effect; in short: as §2
[12] = Growth inhibition of human SKHep cells after 48 hrs by MTT assay in presence of 10% FBS supplemented DMEM medium; type: functional; in short: as §1
[13] = Growth inhibition of human CE81T cells after 48 hrs by MTT assay in presence of 10% FBS supplemented DMEM medium; type: functional; in short: as §1
[14] = test system: HeLa; test: Growth inhibition of human HeLa cells after 48 hrs by MTT assay in presence of 1 uM CuCl2; type: functional; in short: as §1
[15] = test system: HeLa; test: Growth inhibition of human HeLa cells after 48 hrs by MTT assay in presence of 10 uM CuCl2; type: functional; in short: as §1
[16] = test system: HeLa; test: Growth inhibition of human HeLa cells after 48 hrs by MTT assay in presence of 50 uM CuCl2; type: functional; in short: as §1
[17] = test system: HeLa; test: Growth inhibition of human HeLa cells after 48 hrs by MTT assay in presence of 50 uM ZnCl2; type: functional; in short: as §1
[18] = test system: HeLa; test: Growth inhibition of human HeLa cells after 48 hrs by MTT assay in presence of 100 uM ZnCl2; type: functional; in short: as §1
[19] = test system: HeLa; test: Induction of apoptosis in human HeLa cells assessed as accumulation at subG1 phase after 24 hrs by flow cytometry; type: functional, cell-based
In short: (§3)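 HeLa cells exposed 24 h to test agent; controls were 0.5% DMSO and untreated cells. Optional additions were CuCl₂ 10 μM, tempol 1 mM or z-VAD. Cells were fixed in 80% ethanol and held at −20 °C. They were then stained 30 min at room temperature in the dark with PI 0.08 mg/mL, 0.1% Triton X-100 and RNase A 0.2 mg/mL in PBS. Subdiploid (sub-G1) fraction was quantified by flow cytometry as % of all events.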

[20] = test system: HeLa; test: Induction of apoptosis in human HeLa cells assessed as PARP cleavage at 3 uM after 24 hrs by Western blot; type: functional, cell-based
[21] = test system: HeLa; test: Induction of apoptosis in human HeLa cells assessed as PARP cleavage at 10 uM after 24 hrs by Western blot; type: functional, cell-based
[22] = test system: HeLa; test: Induction of apoptosis in human HeLa cells assessed as procaspase-3 activation at 3 uM after 24 hrs by Western blot; type: functional, cell-based
[23] = test system: HeLa; test: Induction of apoptosis in human HeLa cells assessed as procaspase-3 activation at 10 uM after 24 hrs by Western blot; type: functional, cell-based
[24] = test system: HeLa; test: Induction of apoptosis in human HeLa cells assessed as procaspase-9 activation at 3 uM after 24 hrs by Western blot; type: functional, cell-based
[25] = test system: HeLa; test: Induction of apoptosis in human HeLa cells assessed as procaspase-9 activation at 10 uM after 24 hrs by Western blot; type: functional, cell-based
[26] = test system: HeLa; test: Induction of apoptosis in human HeLa cells assessed as accumulation at subG1 phase at 3 uM after 24 hrs using propidium iodide staining by flow cytometry; type: functional; in short: as §3
[27] = test system: HeLa; test: Induction of apoptosis in human HeLa cells assessed as accumulation at subG1 phase at 3 uM in presence of 10 uM CuCl2 after 24 hrs using propidium iodide staining by flow cytometry; type: functional; in short: as §3
[28] = test system: HeLa; test: Induction of apoptosis in human HeLa cells assessed as accumulation at subG1 phase at 3 uM in presence of 1 mM tempol after 24 hrs using propidium iodide staining by flow cytometry; type: functional; in short: as §3
[29] = test system: HeLa; test: Stimulation of reactive oxygen species in human HeLa cells at 3 uM in presence of 5 uM CuCl2 after 1 hr by dihydroethidium dye based fluorescence assay; type: functional, cell-based
In short: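 HeLa cells grown in DMEM with 10% FBS, 2 mM glutamine, penicillin/streptomycin at 37 °C, 5% CO2. Compound given with CuCl2, with or without tempol 1 mM; 0.5% DMSO control, untreated blank. Dihydroethidium 5 µmol/L loaded 30 min, PBS wash, epifluorescence microscopy; four separate cultures, two to six coverslips each.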

[30] = test system: HeLa; test: Activation of ERK phosphorylation in human HeLa cells at 3 uM in presence of 10 uM CuCl2 after 2 hrs by Western blot; type: cell-based; in short: as §2
[31] = Activation of JNK phosphorylation in human HeLa cells at 3 uM in presence of 10 uM CuCl2 after 2 hrs by Western blot; type: cell-based; in short: as §2
[32] = molecular target: T1, MAP kinase p38 (Homo sapiens); test: Activation of p38 phosphorylation in human HeLa cells at 3 uM in presence of 10 uM CuCl2 after 2 hrs by Western blot; type: cell-based; in short: as §2

GI50 [1]: 6.8 µM
Activity [3]: tde
Activity [6]: inactive
Activity [9]: inactive
GI50 [14]: 2.5 µM
GI50 [15]: 0.31 µM
GI50 [16]: 0.27 µM
GI50 [17]: 7.5 µM
GI50 [18]: 7.3 µM
Activity [32]: Active
Structure (SMILES): O=S(=O)(c1ccccc1)N1CCN(Cc2ccc3cccnc3c2O)CC1
GI50 [2]: 10.7 µM
Activity [4]: inactive
Activity [5]: inactive
Activity [7]: inactive
Activity [8]: inactive
Activity [10]: tde
Activity [11]: tde
GI50 [12]: 14.6 µM
GI50 [13]: 5.6 µM
Activity [19]: Dose-dependent effect
Activity [20]: Active
Activity [21]: Active
Activity [22]: Active
Activity [23]: Active
Activity [24]: Active
Activity [25]: Active
Activity [26]: 7.91%
Activity [27]: 29.76%
Activity [28]: 5.79%
Activity [29]: Active
Activity [30]: Active
Activity [31]: Active

GI50 [1]: 14.5 µM
GI50 [14]: 3 µM
GI50 [15]: 0.58 µM
GI50 [16]: 0.35 µM
GI50 [17]: 8.5 µM
GI50 [18]: 12.9 µM
Structure (SMILES): Oc1c(CN2CCCCC2)ccc2cccnc12
GI50 [2]: 26.9 µM
GI50 [12]: 16.6 µM
GI50 [13]: 16.7 µM
Activity [29]: Active
